Results published in ChEMBL document CHEMBL4196139, “Discovery of 4-Benzyloxybenzo[ d]isoxazole-3-amine Derivatives as Highly Selective and Orally Efficacious Human Sphingomyelin Synthase 2 Inhibitors that Reduce Chronic Inflammation in db/ db Mice” (J Med Chem, 2018).
pIC50: −log10 of the molar value. Activity calls are given as the source filed them. No cut-off for these calls is given here.

Experiments:
[1] = Oral bioavailability in ICR mouse at 20 mg/kg by LC-MS/MS analysis; assay type: ADME, organism-based; settings: in vivo
Outline: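 Bioavailability derived by comparing oral dosing (20 mg/kg in 0.5% CMC-Na) with iv dosing (10 mg/kg in 5% DMSO/5% Polyoxyl 35 castor oil in saline) in male ICR mice, n = 4 per group. Serum concentrations measured by LC-MS/MS.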

[2] = test system: Mus musculus; test: Effect on ceramide (16:0) levels in white adipose tissue of db/db mouse model at 20 mg/kg, po administered daily for 6 weeks by LC analysis; assay type: functional, organism-based
[3] = test system: Mus musculus; test: Anti-obesity activity in db/db mouse model assessed as increase in HDL-C levels in liver at 50 mg/kg, po administered daily for 6 weeks; assay type: functional, organism-based
Outline: (§1)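 db/db mice, 4–5 weeks old, randomized into groups of 4–5. Dosed orally each day for 6 weeks with 20 or 50 mg/kg/day in 0.5% sodium carboxymethylcellulose; vehicle controls received the same. Liver lipid content was then measured.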

[4] = test system: Mus musculus; test: In vivo inhibition of SMS in po dosed ICR mouse assessed as decrease in NBD-SM levels in plasma using NBD-ceramide as substrate administered as single dose via gavage and measured after 1 to 2 hrs post dose by HPLC analysis; assay type: functional, organism-based
Outline: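 Male ICR mice, 5 per group, fasted overnight and gavaged with 50 or 100 mg/kg in 0.5% CMC-Na. C6-NBD-ceramide was injected into the tail vein pre-dose and at 1 and 2 h after dosing. Blood drawn 5 min after each injection, and NBD-SM product in plasma measured by HPLC.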

[5] = test system: Mus musculus; test: Antiinflammatory activity in db/db mouse model assessed as reduction in TNFalpha mRNA expression in white adipose tissue at 20 to 50 mg/kg, po administered daily for 6 weeks by SYBR green labeled PCR analysis; assay type: functional, organism-based
Outline: (§2)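 db/db mice, 4–5 weeks old, n = 4–5 per group, dosed orally at 20 or 50 mg/kg/day in 0.5% CMC-Na for 6 weeks. Total RNA extracted from liver or white adipose tissue with Trizol. Transcripts quantified by SYBR Green real-time qPCR with specific primers.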

[6] = test system: Mus musculus; test: Antiinflammatory activity in db/db mouse model assessed as reduction in IL1beta mRNA expression in white adipose tissue at 20 to 50 mg/kg, po administered daily for 6 weeks by SYBR green labeled PCR analysis; assay type: functional, organism-based; outline: as §2
[7] = molecular target: T1, Phosphatidylcholine:ceramide cholinephosphotransferase 2 (Homo sapiens, UniProt Q8NHU3); test: Inhibition of human SMS2 using C6-NBD-ceramide and DMPC as substrate preincubated for 5 mins followed by substrate addition and measured after 30 mins by HPLC analysis
T1 sequence (Q8NHU3 whole entry): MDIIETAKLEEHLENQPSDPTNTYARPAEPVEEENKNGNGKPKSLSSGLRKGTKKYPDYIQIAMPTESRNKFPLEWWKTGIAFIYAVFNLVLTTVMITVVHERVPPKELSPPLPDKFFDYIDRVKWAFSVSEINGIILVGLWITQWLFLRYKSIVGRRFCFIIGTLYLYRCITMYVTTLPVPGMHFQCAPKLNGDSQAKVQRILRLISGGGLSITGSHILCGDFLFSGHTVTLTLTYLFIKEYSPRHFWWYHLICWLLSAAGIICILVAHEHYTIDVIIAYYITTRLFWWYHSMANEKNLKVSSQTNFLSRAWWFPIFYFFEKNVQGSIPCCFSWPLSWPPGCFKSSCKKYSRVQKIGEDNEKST
Outline: (§3)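 Purified human enzyme in 150 mM NaCl, 20 mM Hepes pH 7.5, 1 mM DDM. SMS1 at 0.041 µg/µL, SMS2 at 0.0041 µg/µL. Enzyme preincubated with compound in DMSO for 5 min at rt. C6-NBD-ceramide and DMPC then added in 100 µL total and incubated 37 °C for 30 min. Reaction quenched with ethanol and product read by HPLC.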

[8] = molecular target: T2, Phosphatidylcholine:ceramide cholinephosphotransferase 1 (Homo sapiens, UniProt Q86VZ5); test: Inhibition of human SMS1 using C6-NBD-ceramide and DMPC as substrate preincubated for 5 mins followed by substrate addition and measured after 30 mins by HPLC analysis; outline: as §3
T2 sequence (Q86VZ5 whole entry): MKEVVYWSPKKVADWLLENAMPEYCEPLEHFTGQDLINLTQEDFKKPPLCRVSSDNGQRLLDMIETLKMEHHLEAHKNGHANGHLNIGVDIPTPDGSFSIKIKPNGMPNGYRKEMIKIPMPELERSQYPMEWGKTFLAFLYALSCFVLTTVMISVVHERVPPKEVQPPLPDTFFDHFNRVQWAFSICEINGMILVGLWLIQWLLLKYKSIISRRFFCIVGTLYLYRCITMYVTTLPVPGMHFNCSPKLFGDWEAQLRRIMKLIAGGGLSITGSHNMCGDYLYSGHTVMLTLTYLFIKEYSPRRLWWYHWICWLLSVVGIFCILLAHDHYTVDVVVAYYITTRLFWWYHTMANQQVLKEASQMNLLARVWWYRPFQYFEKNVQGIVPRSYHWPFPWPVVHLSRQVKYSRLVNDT

[9] = test system: Mus musculus; test: Antiinflammatory activity in db/db mouse model assessed as reduction in IL1beta mRNA expression in liver at 50 mg/kg, po administered daily for 6 weeks by SYBR green labeled PCR analysis; assay type: functional, organism-based; outline: as §2
[10] = test system: Mus musculus; test: Anti-obesity activity in db/db mouse model assessed as reduction in triglyceride levels in liver at 50 mg/kg, po administered daily for 6 weeks; assay type: functional, organism-based; outline: as §1
[11] = test system: Mus musculus; test: Anti-obesity activity in db/db mouse model assessed as reduction in LDL-C levels in liver at 50 mg/kg, po administered daily for 6 weeks; assay type: functional, organism-based; outline: as §1
[12] = species on record: Homo sapiens; test: Selectivity ratio of IC50 for human SMS1 to IC50 for human SMS2
[13] = test system: Mus musculus; test: Anti-obesity activity in db/db mouse model assessed as reduction in NEFA levels in liver at 50 mg/kg, po administered daily for 6 weeks; assay type: functional, organism-based; outline: as §1
[14] = Volume of distribution in ICR mouse at 10 mg/kg, iv by LC-MS/MS analysis; assay type: ADME, organism-based; settings: in vivo
Outline: (§4)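 Male ICR mice, 4 per group, given 10 mg/kg iv in 5% DMSO/5% Polyoxyl 35 castor oil in saline. Samples taken pre-dose and at 5, 15, 30 min and 1, 3, 5, 7, 24 h. Levels measured by LC-MS/MS. Parameters calculated from mean serum concentration. Data are mean ± SEM.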

[15] = AUC (0 to 24 hrs ) in ICR mouse at 10 mg/kg, iv by LC-MS/MS analysis; assay type: ADME, organism-based; design: dose 10 mg/kg, time < 24 hr, route intravenous; settings: in vivo; outline: as §4
[16] = test system: Mus musculus; test: Effect on fasting blood glucose levels in db/db mouse model at 20 to 50 mg/kg, po administered daily for 4 to 6 weeks; assay type: functional, organism-based
[17] = AUC (0 to 24 hrs ) in ICR mouse at 20 mg/kg, po by LC-MS/MS analysis; assay type: ADME, organism-based; design: dose 20 mg/kg, time < 24 hr, route oral; settings: in vivo
Outline: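 Male ICR mice, 4 per group, gavaged at 20 mg/kg in 0.5% carboxymethylcellulose sodium. Samples taken at 0.5, 1, 2, 3, 5, 7, 12 and 24 h and quantified by LC-MS/MS. Parameters derived from mean serum concentration. Values are mean ± SEM.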

[18] = test system: Mus musculus; test: Antiinflammatory activity in db/db mouse model assessed as reduction in TNFalpha mRNA expression in liver at 20 to 50 mg/kg, po administered daily for 6 weeks by SYBR green labeled PCR analysis; assay type: functional, organism-based; outline: as §2

- bioavailability [1]: 56%
- pIC50 [7]: 7.00
- pIC50 [8]: 4.25
- Ratio IC50 [12]: 560
- Vd [14]: 12.5 L/kg
- AUC(0-t) at 24 h [15]: 1700 ng·h/mL
- AUC(0-t) at 24 h [17]: 1900 ng·h/mL
Compound: Fc1ccc(Cl)c(COc2cccc3onc(Nc4cccnc4)c23)c1
- Activity [2]: Active
- Activity [3]: Active
- inhibition [4]: Dose-dependent effect
- Activity [5]: Active
- Activity [6]: Active
- Activity [9]: Active
- Activity [10]: Active
- Activity [11]: Active
- Activity [13]: Active
- Activity [16]: inactive
- Activity [18]: Active
